Test results from ChEMBL document CHEMBL3046721, “3-(Arylthiomethyl)isoxazole-4,5-dicarboxamides: chemoselective nucleophilic chemistry and insecticidal activity” (2009).
The source made the active and inactive calls. Unless noted, the calls are words filed in the database; no cut-off is given here.

Key:
Spodoptera exigua [1] = experiment: Insecticidal activity against second-instar larval stage of Spodoptera exigua fed with artificial diet containing compound assessed as mortality after 5 days by diet-based secondary assay; type: functional
Summary of the method: (§1)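 Follow-up for primary-screen hits (>67% mortality): 128-well diet trays, 1 mL diet containing selected dosages, second-instar larvae. Wells covered with clear plastic, eight wells per treatment, percent mortality averaged over eight wells at 5 days. Approximate LC50 estimated by probit analysis.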

Spodoptera exigua [2] = experiment: Insecticidal activity against larvae of Spodoptera exigua fed with artificial diet containing compound assessed as mortality after 6 days by high-throughput screening assay; type: functional; design: concentration or dose not given beside the values
Summary of the method: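 Artificial diet (100 μl/well, 96-well) pretreated with 12 μg compound in 30 μl DMSO-acetone-water (2:1:7), dried several hours, then seeded with eggs. Plates covered, kept in dark at 29°C, mortality recorded 6 days post-treatment. Six replicates per treatment.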

Aedes aegypti = experiment: Insecticidal activity against larvae of Aedes aegypti assessed as mortality after 3 days by high-throughput screening assay; type: functional, organism-based
Summary of the method: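 One-day-old larvae placed in 96-well plates pre-treated with 6 μg/well, applied in 15 μl DMSO-acetone-water (1:1:8) and dried. Plates lidded, held at room temperature, mortality graded 3 days post-treatment. Six replicates per treatment.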

Helicoverpa zea = experiment: Insecticidal activity against second-instar larval stage of Helicoverpa zea (corn earworm) fed with artificial diet containing compound assessed as mortality after 5 days by diet-based secondary assay; type: functional, organism-based; summary of the method: as §1
Spodoptera exigua [3] = experiment: Insecticidal activity against second-instar larval stage of Spodoptera exigua fed with artificial diet containing compound assessed as mortality at 50 ug/cm2 after 5 days by diet-based secondary assay; type: functional; conditions: 120 h
Summary of the method: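 Second-instar larvae on 128-well trays with 1 mL diet dosed at 50 μg/cm2, eight wells per treatment under clear plastic. Percent mortality averaged over the eight wells, scored 5 days after assay start; tested only on primary-screen hits (>67% mortality).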

| SMILES | LC50 (Spodoptera exigua [1]) [microg/cm2] | mortality (Spodoptera exigua [2]) [%] | mortality (Aedes aegypti) | mortality (Helicoverpa zea) | mortality at 50 µg/cm2 (Spodoptera exigua [3]) [%] |
| --- | --- | --- | --- | --- | --- |
| CC[C@H]1CCC[C@H](O[C@H]2CC[C@H](N(C)C)[C@@H](C)O2)[C@@H](C)C(=O)C2=C[C@@H]3[C@@H](C=C(C)[C@@H]4C[C@@H](O[C@@H]5O[C@@H](C)[C@H](OC)[C@@H](OC)[C@H]5OC)C[C@@H]34)[C@@H]2CC(=O)O1.CC[C@H]1CCC[C@H](O[C@H]2CC[C@H](N(C)C)[C@@H](C)O2)[C@@H](C)C(=O)C2=C[C@@H]3[C@@H](C=C[C@@H]4C[C@@H](O[C@@H]5O[C@@H](C)[C@H](OC)[C@@H](OC)[C@H]5OC)C[C@@H]34)[C@@H]2CC(=O)O1 | 0.06 |  |  |  |  |
| CCCCNC(=O)c1onc(CS(=O)(=O)c2ccccc2)c1C(=O)NCCCC | 30 | 100 | inactive | inactive | 75 |
| COCCNC(=O)c1onc(CS(=O)(=O)c2ccccc2)c1C(=O)NCCOC | 19 | 83 | inactive | inactive | 75 |
| C=CCNC(=O)c1c(CS(=O)(=O)c2ccc(Cl)cc2)noc1C(=O)NCc1ccccc1 |  | 100 | inactive | inactive | 38 |
| CCCNC(=O)c1c(CS(=O)(=O)c2ccccc2)noc1C(=O)NCc1ccccc1 |  | 100 | inactive | inactive | 0 |
| CCCNC(=O)c1onc(CS(=O)(=O)c2ccc(Cl)cc2)c1C(=O)NCCC |  | 83 | inactive | inactive | 0 |
| CC(C)NC(=O)c1onc(CSc2ccc(Cl)cc2)c1C(=O)NC(C)C |  | 83 | inactive | inactive | 0 |
| C=CCNC(=O)c1c(CSc2ccc(Cl)cc2)noc1C(=O)NCc1ccccc1 |  | 83 | inactive | inactive | 0 |
| CC(C)CCNC(=O)c1onc(CSc2ccc(Cl)cc2)c1C(=O)NCCC(C)C |  | 100 | inactive | inactive | 0 |
| C=CCNC(=O)c1c(CS(=O)(=O)c2ccccc2)noc1C(=O)NCc1ccccc1 |  | 100 | inactive | inactive | 0 |
| C=CCNC(=O)c1onc(CS(=O)(=O)c2ccc(Cl)cc2)c1C(=O)NCC=C |  | 100 | inactive | inactive | 0 |
| CCCNC(=O)c1c(CSc2ccccc2)noc1C(=O)NCc1ccccc1 |  | 83 | inactive | inactive | 38 |
| CCCCNC(=O)c1c(CS(=O)(=O)c2ccc(Cl)cc2)noc1C(=O)NCc1ccccc1 |  | 83 | inactive | inactive | 0 |
| CCCNC(=O)c1c(CS(=O)(=O)c2ccc(Cl)cc2)noc1C(=O)NCc1ccccc1 |  | 100 | inactive | inactive | 0 |
| CC(C)NC(=O)c1c(CSc2ccccc2)noc1C(=O)NCc1ccccc1 |  | 83 | inactive | inactive | 0 |
| COCCNC(=O)c1onc(CSc2ccc(Cl)cc2)c1C(=O)NCCOC |  | 83 | inactive | inactive | 0 |
